Measured values as given in ChEMBL document CHEMBL1126849, “Synthesis of A-ring fluorinated derivatives of (17 alpha,20E/Z)-[125I]iodovinylestradiols: effect on receptor binding and receptor-mediated target tissue uptake” (J Med Chem, 1993).

How the values were obtained:
Rattus norvegicus [1] = experiment: Biodistribution in muscle of immature female rat after 5 hour administration of 3 micro Ci (111 kBq) in the absence of 60 microg estradiol; type: ADME, organism-based, Muscle tissue; details: in vivo
Procedure, shortened: (§1)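 Immature female Long Evans rats (21–24 days, 45–70 g), three to five per group, given 125I-labeled steroid (3 μCi, 111 kBq) by lateral tail vein without anesthesia. Vehicle: ethanol diluted in saline with 1% Tween-80, final ethanol 9%, 0.22 μm filtered. +E2 groups received 60 μg unlabeled estradiol co-injected. Killed under ether at set times; tissues KCl-washed, blotted, weighed, gamma counted; %ID/g, mean with SE.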

Rattus norvegicus [2] = experiment: Biodistribution in spleen of immature female rat after 12 hour administration of 3 micro Ci (111 kBq) in the absence of 60 microg estradiol; type: ADME, organism-based; details: in vivo; procedure, shortened: as §1
Rattus norvegicus [3] = experiment: Biodistribution in uterus of immature female rat after 12 hour administration of 3 micro Ci (111 kBq) in the absence of 60 microg estradiol; type: ADME, organism-based; details: in vivo
Procedure, shortened: (§2)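 Immature female Long Evans rats (21–24 days, 45–70 g), 3–5 per group, unanesthetized in retention cages, given 3 μCi (111 kBq) 125I-labeled steroid by lateral tail vein. Vehicle: ethanol diluted with saline containing 1% Tween-80, final ethanol 9%. +E2 group co-injected 60 μg unlabeled estradiol (1 h only). Killed under ether; tissues KCl-washed, weighed, gamma-counted. Output: %ID/g (mean, SE) and uterus to blood or nontarget (muscle, spleen, lungs) ratios.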

Rattus norvegicus [4] = experiment: Biodistribution in uterus / spleen, muscle, lungs of immature female rat after 5 hour administration of 3 micro Ci (111 kBq) in the absence of 60 microg estradiol; type: ADME, organism-based; details: in vivo; procedure, shortened: as §2
Rattus norvegicus [5] = experiment: Biodistribution in uterus / blood of immature female rat after 1 hr administration of 3 micro Ci (111 kBq) in the presence of (+E2); type: ADME, organism-based; details: in vivo
Procedure, shortened: (§3)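 Same in vivo procedure: immature female Long Evans rats (21–24 days), three to five per group, 3 μCi (111 kBq) tracer i.v. via tail vein in 9% ethanol/saline/1% Tween-80, ± 60 μg estradiol co-injected at 1 h. Uterus %ID/g (gamma counting) divided by blood, or by nontarget organ (muscle, spleen, lungs), %ID/g to give ratios.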

Rattus norvegicus [6] = experiment: Biodistribution in spleen of immature female rat after 5 hour administration of 3 micro Ci (111 kBq) in the absence of 60 microg estradiol; type: ADME, organism-based; details: in vivo; procedure, shortened: as §1
Rattus norvegicus [7] = experiment: Biodistribution in kidney of immature female rat after 5 hour administration of 3 micro Ci (111 kBq) in the absence of 60 microg estradiol; type: ADME, organism-based; details: in vivo
Procedure, shortened: (§4)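 Immature female Long Evans rats (21–24 days, 45–70 g), unanesthetized in retention cages, given 3 µCi (111 kBq) 125I-labeled steroid i.v. via lateral tail vein. Vehicle was ethanol diluted in saline containing 1% Tween-80, giving 9% ethanol final. The blocking group received 60 µg unlabeled estradiol co-injected. Rats were killed under ether by axillary bleeding, and tissues were KCl-washed and gamma-counted. Data are %ID/g, mean ± SE, n=3–5.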

Rattus norvegicus [8] = experiment: Biodistribution in uterus of immature female rat after 1 hr administration of 3 micro Ci (111 kBq) in the presence of (+E2); type: ADME, organism-based; details: in vivo; procedure, shortened: as §2
Rattus norvegicus [9] = experiment: Biodistribution in lungs of immature female rat after 5 hour administration of 3 micro Ci (111 kBq) in the absence of 60 microg estradiol; type: ADME, organism-based, Lung; details: in vivo; procedure, shortened: as §1
Rattus norvegicus [10] = experiment: Biodistribution in thyroid of immature female rat after 5 hour administration of 3 micro Ci (111 kBq) in the absence of 60 microg estradiol; type: ADME, organism-based, Thyroid gland; details: in vivo; procedure, shortened: as §1
Rattus norvegicus [11] = experiment: Biodistribution in fat of immature female rat after 12 hour administration of 3 micro Ci (111 kBq) in the absence of 60 microg estradiol; type: ADME, organism-based, Adipose tissue; details: in vivo; procedure, shortened: as §4
Rattus norvegicus [12] = experiment: Biodistribution in uterus / spleen, muscle, lungs of immature female rat after 1 hr administration of 3 micro Ci (111 kBq) in the presence of (+E2); type: ADME, organism-based; details: in vivo; procedure, shortened: as §3
[13] = molecular target: T1, Estrogen receptor (Mus musculus) (UniProt O08537+P19785); experiment: Relative binding affinity (RBA) for murine cytoplasmic estrogen receptor at 4C for 2 hr; type: protein assay
Procedure, shortened: (§5)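 Murine uterine cytoplasmic extract incubated 2 h at 4 °C or at 25 °C with 20 nM [3H]estradiol and competitors at 2 nM–20 μM. RBA is taken as 100 × the ratio of competitor to unlabeled estradiol concentration needed for 50% competition of specific [3H]estradiol binding.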

[14] = molecular target: T1, Estrogen receptor (Mus musculus); experiment: Relative binding affinity (RBA) for murine cytoplasmic estrogen receptor at 25 degree C for 2 hr; type: protein assay; procedure, shortened: as §5
Rattus norvegicus [15] = experiment: Biodistribution in blood of immature female rat after 1 hr administration of 3 micro Ci (111 kBq) in the presence of (+E2); type: ADME, organism-based; details: in vivo; procedure, shortened: as §4
Rattus norvegicus [16] = experiment: Biodistribution in uterus / blood of immature female rat after 12 hour administration of 3 micro Ci (111 kBq) in the absence of 60 microg estradiol; type: ADME, organism-based; details: in vivo; procedure, shortened: as §3
Rattus norvegicus [17] = experiment: Biodistribution in spleen of immature female rat after 3 hour administration of 3 micro Ci (111 kBq) in the absence of 60 microg estradiol; type: ADME, organism-based; details: in vivo; procedure, shortened: as §1
Rattus norvegicus [18] = experiment: Biodistribution in uterus / spleen, muscle, lungs of immature female rat after 12 hour administration of 3 micro Ci (111 kBq) in the absence of 60 microg estradiol; type: ADME, organism-based; details: in vivo; procedure, shortened: as §2
Rattus norvegicus [19] = experiment: Biodistribution in liver of immature female rat after 12 hour administration of 3 micro Ci (111 kBq) in the absence of 60 microg estradiol; type: ADME, organism-based; details: in vivo; procedure, shortened: as §4
Rattus norvegicus [20] = experiment: Biodistribution in uterus / spleen, muscle, lungs of immature female rat after 3 hour administration of 3 micro Ci (111 kBq) in the absence of 60 microg estradiol; type: ADME, organism-based; details: in vivo; procedure, shortened: as §2
Rattus norvegicus [21] = experiment: Biodistribution in kidney of immature female rat after 1 hr administration of 3 micro Ci (111 kBq) in the absence of 60 microg estradiol; type: ADME, organism-based; details: in vivo; procedure, shortened: as §4
Rattus norvegicus [22] = experiment: Biodistribution in thyroid of immature female rat after 3 hour administration of 3 micro Ci (111 kBq) in the absence of 60 microg estradiol; type: ADME, organism-based, Thyroid gland; details: in vivo; procedure, shortened: as §1
Rattus norvegicus [23] = experiment: Biodistribution in fat of immature female rat after 1 hr administration of 3 micro Ci (111 kBq) in the presence of (+E2); type: ADME, organism-based, Adipose tissue; details: in vivo; procedure, shortened: as §4
Rattus norvegicus [24] = experiment: Biodistribution in spleen of immature female rat after 1 hr administration of 3 micro Ci (111 kBq) in the presence of (+E2); type: ADME, organism-based; details: in vivo; procedure, shortened: as §1
Rattus norvegicus [25] = experiment: Biodistribution in liver of immature female rat after 5 hour administration of 3 micro Ci (111 kBq) in the absence of 60 microg estradiol; type: ADME, organism-based; details: in vivo; procedure, shortened: as §4
Rattus norvegicus [26] = experiment: Biodistribution in thyroid of immature female rat after 12 hour administration of 3 micro Ci (111 kBq) in the absence of 60 microg estradiol; type: ADME, organism-based, Thyroid gland; details: in vivo; procedure, shortened: as §1
Rattus norvegicus [27] = experiment: Biodistribution in blood of immature female rat after 5 hour administration of 3 micro Ci (111 kBq) in the absence of 60 microg estradiol; type: ADME, organism-based; details: in vivo; procedure, shortened: as §4
[28] = molecular target: T1, Estrogen receptor (Mus musculus); experiment: Relative binding affinity (RBA) for murine cytoplasmic estrogen receptor at 4C for 18 hr; type: protein assay
Procedure, shortened: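 Competitive binding on murine uterine cytoplasmic extract with 20 nM [3H]estradiol and competitor steroids at 2 nM–20 μM, incubated 18 h at 0–4 °C. RBA = 100 × ratio of […] concentration giving 50% competition for specific binding. Mean of three experiments with SD.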

Rattus norvegicus [29] = experiment: Biodistribution in liver of immature female rat after 1 hr administration of 3 micro Ci (111 kBq) in the presence of (+E2); type: ADME, organism-based; details: in vivo; procedure, shortened: as §4

T1 sequence (O08537 whole entry, looked up): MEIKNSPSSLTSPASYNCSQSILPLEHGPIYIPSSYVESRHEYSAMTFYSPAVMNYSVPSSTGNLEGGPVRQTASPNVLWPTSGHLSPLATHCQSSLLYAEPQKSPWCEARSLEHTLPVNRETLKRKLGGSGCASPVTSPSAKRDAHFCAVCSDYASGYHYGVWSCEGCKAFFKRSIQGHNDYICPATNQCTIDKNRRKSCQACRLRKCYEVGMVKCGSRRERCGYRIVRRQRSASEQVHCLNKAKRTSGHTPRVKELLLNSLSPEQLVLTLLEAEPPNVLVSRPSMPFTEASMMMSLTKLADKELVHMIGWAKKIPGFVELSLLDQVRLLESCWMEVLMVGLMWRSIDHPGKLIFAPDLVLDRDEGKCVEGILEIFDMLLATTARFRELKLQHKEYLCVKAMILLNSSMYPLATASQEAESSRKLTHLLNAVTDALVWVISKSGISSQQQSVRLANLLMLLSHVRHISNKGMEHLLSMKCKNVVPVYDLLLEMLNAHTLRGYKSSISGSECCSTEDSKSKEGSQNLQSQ
T1 sequence (P19785 whole entry, looked up): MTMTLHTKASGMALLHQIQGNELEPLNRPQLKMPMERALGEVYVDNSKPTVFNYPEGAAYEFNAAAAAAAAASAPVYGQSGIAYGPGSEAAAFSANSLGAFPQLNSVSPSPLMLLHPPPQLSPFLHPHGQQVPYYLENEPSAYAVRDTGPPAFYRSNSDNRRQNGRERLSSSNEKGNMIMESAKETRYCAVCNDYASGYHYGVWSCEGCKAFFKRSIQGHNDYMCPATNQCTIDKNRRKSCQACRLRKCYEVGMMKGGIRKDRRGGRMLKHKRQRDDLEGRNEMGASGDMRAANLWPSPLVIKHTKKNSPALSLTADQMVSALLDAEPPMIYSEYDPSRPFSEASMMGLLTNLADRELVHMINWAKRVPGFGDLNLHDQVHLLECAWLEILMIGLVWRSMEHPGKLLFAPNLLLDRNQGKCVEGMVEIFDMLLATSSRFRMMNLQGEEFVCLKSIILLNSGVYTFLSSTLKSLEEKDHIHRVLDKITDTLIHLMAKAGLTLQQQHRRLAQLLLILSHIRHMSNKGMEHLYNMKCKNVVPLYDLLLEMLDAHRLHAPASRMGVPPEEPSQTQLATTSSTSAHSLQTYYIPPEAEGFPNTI

ID/g (Rattus norvegicus [1]) | ID/g (Rattus norvegicus [2]) | ID/g (Rattus norvegicus [3]) | uterus/blood %ID/g ratio (Rattus norvegicus [5]) | ID/g (Rattus norvegicus [6]) | ID/g (Rattus norvegicus [7]) | ID/g (Rattus norvegicus [8]) | ID/g (Rattus norvegicus [9]) | ID/g (Rattus norvegicus [10]) | ID/g (Rattus norvegicus [11]) | RBA [13] | RBA [14] | ID/g (Rattus norvegicus [15]) | ID/g (Rattus norvegicus [17]) | ID/g (Rattus norvegicus [19]) | ID/g (Rattus norvegicus [21]) | ID/g (Rattus norvegicus [22]) | ID/g (Rattus norvegicus [23]) | ID/g (Rattus norvegicus [24]) | ID/g (Rattus norvegicus [25]) | SMILES | other results
0.38% | 0.43% | 6.02% | 1.65% | 0.4% | 0.58% | 0.86% | 0.56% | 117% | 0.75% | 47.4 | 203 | 0.55% | 0.48% | 1.78% | 1.87% | 87.39% | 3.41% | 0.56% | 1.64% | C[C@]12CC[C@@H]3c4ccc(O)c(F)c4CC[C@H]3[C@@H]1CC[C@@]2(O)/C=C\I | uterus to nontarget tissue ratio (Rattus norvegicus [4]): 28.59%; uterus-to-nontarget tissue uptake ratio (Rattus norvegicus [12]): 1.21%; Uterus-to-blood radioactivity ratio (dimensionless) (Rattus norvegicus [16]): 27.32%; uterus to nontarget tissue ratio (Rattus norvegicus [18]): 31.56%; Uterus to nontarget tissue (spleen, muscle, lungs) uptake ratio (Rattus norvegicus [20]): 12.16%; ID/g (Rattus norvegicus [26]): 488%; ID/g (Rattus norvegicus [27]): 0.47%; RBA [28]: 66.9; ID/g (Rattus norvegicus [29]): 3.04%
0.14% | 0.17% | 2.51% | 1.2% | 0.2% | 0.3% | 0.68% | 0.24% | 149.9% | 0.19% | 40.1 | 99 | 0.58% | 0.29% | 0.81% | 0.88% | 75.3% | 2.88% | 1% | 1.16% | C[C@]12CC[C@@H]3c4cc(F)c(O)cc4CC[C@H]3[C@@H]1CC[C@@]2(O)/C=C\I | uterus to nontarget tissue ratio (Rattus norvegicus [4]): 18.05%; uterus-to-nontarget tissue uptake ratio (Rattus norvegicus [12]): 0.51%; Uterus-to-blood radioactivity ratio (dimensionless) (Rattus norvegicus [16]): 15.69%; uterus to nontarget tissue ratio (Rattus norvegicus [18]): 20.54%; Uterus to nontarget tissue (spleen, muscle, lungs) uptake ratio (Rattus norvegicus [20]): 17.64%; ID/g (Rattus norvegicus [26]): 365%; ID/g (Rattus norvegicus [27]): 0.3%; RBA [28]: 53.7; ID/g (Rattus norvegicus [29]): 2.58%
0.28% | 0.05% | 0.08% | 1.09% | 0.27% | 0.25% | 0.52% | 0.54% | 43.46% | 0.41% | 30.4 | 5.3 | 0.49% | 0.32% | 1.58% | 0.87% | 39.1% | 2.93% | 0.56% | 2.12% | C[C@]12CC[C@@H]3c4cc(F)c(O)cc4CC[C@H]3[C@@H]1CC[C@@]2(O)/C=C/I | ID/g (Rattus norvegicus [26]): 163%; ID/g (Rattus norvegicus [27]): 0.29%; RBA [28]: 6.2; ID/g (Rattus norvegicus [29]): 3.86%
0.14% | 0.1% | 0.43% | 1.02% | 0.17% | 0.26% | 0.77% | 0.28% | 208% | 0.3% | 58.7 | 29.1 | 0.81% | 0.36% | 0.59% | 0.93% | 128% | 1.14% | 0.51% | 1.21% | C[C@]12CC[C@@H]3c4ccc(O)c(F)c4CC[C@H]3[C@@H]1CC[C@@]2(O)/C=C/I | uterus to nontarget tissue ratio (Rattus norvegicus [4]): 10.41%; uterus-to-nontarget tissue uptake ratio (Rattus norvegicus [12]): 1.17%; Uterus-to-blood radioactivity ratio (dimensionless) (Rattus norvegicus [16]): 2.76%; uterus to nontarget tissue ratio (Rattus norvegicus [18]): 5.4%; Uterus to nontarget tissue (spleen, muscle, lungs) uptake ratio (Rattus norvegicus [20]): 11.38%; ID/g (Rattus norvegicus [26]): 385%; ID/g (Rattus norvegicus [27]): 0.26%; RBA [28]: 55.9; ID/g (Rattus norvegicus [29]): 3.06%
